Data: ChEMBL document CHEMBL1124821, “Design of an antithrombotic-antihypertensive agent (Wy 27569). Synthesis and evaluation of a series of 2-heteroaryl-substituted dihydropyridines” (J Med Chem, 1990)
Values joined by “and” are separate entries in the source; they are usually repeats but may differ in a detail not shown here. Identical values can stand only once.

Tests used:
Rattus norvegicus [1] = experiment: Reduction in blood pressure of rats, 2 hr after 0.03 mmol/kg p.o. administration; assay type: functional
Procedure, shortened: (§1)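 Female SHR (250–300 g) kept in 37 °C constant-temperature housing; systolic pressure measured by tail-cuff with a pneumatic pulse transducer. Rats below 155 mmHg discarded. Groups of four given a single oral dose in 0.5% (hydroxypropyl)methylcellulose–0.9% saline (10 mL/kg) or vehicle alone; pressure recorded before dosing and at 2, 6 and 24 h. Analysed by analysis of variance.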

Rattus norvegicus [2] = experiment: The compound was tested for reducing blood pressure in rats after 6 hours of 0.003 mmol/kg oral administration.; assay type: functional; procedure, shortened: as §1
Rattus norvegicus [3] = experiment: The compound was tested for reducing blood pressure in rats after 6 hours of 0.03 mmol/kg oral administration.; assay type: functional; procedure, shortened: as §1
Rattus norvegicus [4] = experiment: The compound was tested for reducing blood pressure in rats after 2 hours of 0.003 mmol/kg oral administration.; assay type: functional; procedure, shortened: as §1
[5] = biological target: Thromboxane-A synthase (Oryctolagus cuniculus); experiment: Inhibition of Thromboxane A2 synthase in rabbit platelets in vitro
Homo sapiens [6] = organism: Homo sapiens; experiment: The compound was tested for effects of compound on 6-KPGF1alpha production at molar concentration of 10e-3 in human platelet rich plasma; assay type: functional
Homo sapiens [7] = organism: Homo sapiens; experiment: The compound was tested for effects of compound on 6-KPGF1alpha production at molar concentration of 10e-4 in human platelet rich plasma; assay type: functional
Homo sapiens [8] = organism: Homo sapiens; experiment: The compound was tested for effects of compound on 6-KPGF1alpha production at molar concentration of 10e-5 in human platelet rich plasma; assay type: functional
Homo sapiens [9] = organism: Homo sapiens; experiment: The compound was tested for effects of compound on 6-KPGF1alpha production at molar concentration of 10e-6 in human platelet rich plasma; assay type: functional
Homo sapiens [10] = organism: Homo sapiens; experiment: The compound was tested for effects of compound on 6-KPGF1alpha production at molar concentration of 10e-7 in human platelet rich plasma; assay type: functional
Homo sapiens [11] = organism: Homo sapiens; experiment: The compound was tested for effects of compound on TXB2 production at different molar concentration of 10e-3 in human platelet rich plasma; assay type: functional
Homo sapiens [12] = organism: Homo sapiens; experiment: The compound was tested for effects of compound on TXB2 production at different molar concentration of 10e-4 in human platelet rich plasma; assay type: functional
Homo sapiens [13] = organism: Homo sapiens; experiment: The compound was tested for effects of compound on TXB2 production at molar concentration of 10e-5 in human platelet rich plasma; assay type: functional
Homo sapiens [14] = organism: Homo sapiens; experiment: The compound was tested for effects of compound on TXB2 production at molar concentration of 10e-6 in human platelet rich plasma; assay type: functional
Homo sapiens [15] = organism: Homo sapiens; experiment: The compound was tested for effects of compound on TXB2 production at molar concentration of 10e-7 in human platelet rich plasma; assay type: functional
Rattus norvegicus [16] = experiment: The compound was tested for reducing blood pressure in rats after 2 hours of 0.03 mmol/kg oral administration; assay type: functional; procedure, shortened: as §1
Rattus norvegicus [17] = experiment: The compound was tested for reducing blood pressure in rats after 6 hours of 0.03 mmol/kg oral administration; assay type: functional; procedure, shortened: as §1
Rattus norvegicus [18] = experiment: The compound was tested for reducing blood pressure in rats after 2 hours of 0.003 mmol/kg oral administration; assay type: functional; procedure, shortened: as §1
Rattus norvegicus [19] = experiment: The compound was tested for plasma levels of 6-KPGF1alpha in rats after 2 hr following dose 0.3(mg/kg) in oral administration; assay type: functional, organism-based
Procedure, shortened: (§2)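 Female normotensive rats killed by CO₂ asphyxiation 2 h after oral dosing with compound or vehicle (n = 10–13 per group). Blood taken from the posterior vena cava with 1% EDTA, centrifuged at once (10000g, 10 min), and plasma stored at –30 °C. TXB₂ and 6-KPGF1α measured by radioimmunoassay, in pg/mL, mean ± SEM. p < 0.05 versus controls taken as significant.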

Rattus norvegicus [20] = experiment: The compound was tested for plasma levels of 6-KPGF1alpha in rats after 2 hr following dose 10(mg/kg) in oral administration.; assay type: functional, organism-based; procedure, shortened: as §2
Rattus norvegicus [21] = experiment: The compound was tested for plasma levels of TXB2 in rats after 2 hr following dose 0.3(mg/kg) in oral administration; assay type: functional, organism-based; procedure, shortened: as §2
Rattus norvegicus [22] = experiment: The compound was tested for plasma levels of TXB2 in rats after 2 hr following dose 1(mg/kg) in oral administration; assay type: functional, organism-based; procedure, shortened: as §2
Rattus norvegicus [23] = experiment: The compound was tested for plasma levels of TXB2 in rats after 2 hr following dose 10(mg/kg) in oral administration; assay type: functional, organism-based; procedure, shortened: as §2
Rattus norvegicus [24] = experiment: The compound was tested for plasma levels of TXB2 in rats after 2 hr following dose 3(mg/kg) in oral administration (P<0.05); assay type: functional, organism-based; procedure, shortened: as §2
Rattus norvegicus [25] = experiment: The compound was tested for plasma levels of 6-KPGF1alpha in rats after 2 hr following dose 3(mg/kg) in oral administration; assay type: functional, organism-based; procedure, shortened: as §2
Homo sapiens [26] = organism: Homo sapiens; experiment: The compound was tested for effects of compound on TXB2 production at molar concentration of 10e-3 in human platelet rich plasma; assay type: functional
Homo sapiens [27] = organism: Homo sapiens; experiment: The compound was tested for effects of compound on TXB2 production at molar concentration of 10e-4 in human platelet rich plasma; assay type: functional
Rattus norvegicus [28] = experiment: The compound was tested for plasma levels of TXB2 in rats after 2 hr following dose 10(mg/kg) in oral administration.; assay type: functional, organism-based; procedure, shortened: as §2
Rattus norvegicus [29] = experiment: The compound was tested for plasma levels of TXB2 in rats after 2 hr following dose 3(mg/kg) in oral administration.; assay type: functional, organism-based; procedure, shortened: as §2
Rattus norvegicus [30] = experiment: The compound was tested for plasma levels of TXB2 in rats after 2 hr following dose 3(mg/kg) in oral administration. (p<0.05); assay type: functional, organism-based; procedure, shortened: as §2
Homo sapiens [31] = organism: Homo sapiens; experiment: The compound was tested for effects of compound on TXB2 production at different molar concentration of 10e-5 in human platelet rich plasma; assay type: functional
Homo sapiens [32] = organism: Homo sapiens; experiment: The compound was tested for effects of compound on TXB2 production at different molar concentration of 10e-6 in human platelet rich plasma; assay type: functional
Homo sapiens [33] = organism: Homo sapiens; experiment: The compound was tested for effects of compound on TXB2 production at different molar concentration of 10e-7 in human platelet rich plasma; assay type: functional
Rattus norvegicus [34] = experiment: The compound was tested for plasma levels of 6-KPGF1alpha in rats after 2 hr following dose 3(mg/kg) in oral administration. (p<0.05); assay type: functional, organism-based; procedure, shortened: as §2

CCO/C(O)=C1\C(Cn2ccnc2)=NC(C)=C(C(=O)OC)C1c1cccc(Cl)c1Cl (stereo unspecified)
Decrease in blood pressure (Rattus norvegicus [1]): 54% | Decrease in blood pressure (Rattus norvegicus [2]): 20% | Decrease in blood pressure (Rattus norvegicus [3]): 49% | Decrease in blood pressure (Rattus norvegicus [4]): 40%

CCO/C(O)=C1\C(C)=NC(Cn2ccnc2)=C(C(=O)OC)C1c1cccc(C(F)(F)F)c1Cl (stereo unspecified)
Decrease in blood pressure (Rattus norvegicus [1]): 16% | IC50 [5]: 125 µM

CCO/C(O)=C1\C(Cn2ccnc2)=NC(C)=C(C(=O)OC)C1c1ccccc1[N+](=O)[O-] (stereo unspecified)
Decrease in blood pressure (Rattus norvegicus [1]): 59% | Decrease in blood pressure (Rattus norvegicus [2]): 14% | Decrease in blood pressure (Rattus norvegicus [3]): 56% | Decrease in blood pressure (Rattus norvegicus [4]): 44%

CCO/C(O)=C1\C(C)=NC(Cn2ccnc2)=C(C(=O)OC)C1c1cccc([N+](=O)[O-])c1 (stereo unspecified)
IC50 [5]: 2.2 µM

CCOC(=O)C1=C(COc2cccnc2)NC(C)=C(C(=O)OC)C1c1cccc([N+](=O)[O-])c1.Cl (stereo unspecified)
Decrease in blood pressure (Rattus norvegicus [1]): 40%

CCO/C(O)=C1\C(Cn2ccnc2)=NC(C)=C(C(=O)OC)C1c1cccc([N+](=O)[O-])c1.Cl (stereo unspecified)
Production (Homo sapiens [6]): 460% | Production (Homo sapiens [7]): 431% | Production (Homo sapiens [8]): 119% | Production (Homo sapiens [9]): 112% | Production (Homo sapiens [10]): 100% | Production (Homo sapiens [11]): 0% | Production (Homo sapiens [12]): 10% | Production (Homo sapiens [13]): 43% | Production (Homo sapiens [14]): 67% | Production (Homo sapiens [15]): 92% | Decrease in blood pressure (Rattus norvegicus [16]): 51% | Decrease in blood pressure (Rattus norvegicus [17]): 38% and 28% | Decrease in blood pressure (Rattus norvegicus [18]): 34% | Plasma level (Rattus norvegicus [19]): 22 pg/mL | Plasma level (Rattus norvegicus [20]): 94 pg/mL | Plasma level (Rattus norvegicus [21]): 484 pg/mL | Plasma level (Rattus norvegicus [22]): 402 pg/mL | Plasma level (Rattus norvegicus [23]): 280 pg/mL | Plasma level (Rattus norvegicus [24]): 330 pg/mL | Plasma level (Rattus norvegicus [25]): 68 pg/mL

CCO/C(O)=C1\C(COCCn2ccnc2)=NC(C)=C(C(=O)OC)C1c1cccc([N+](=O)[O-])c1.Cl (stereo unspecified)
Decrease in blood pressure (Rattus norvegicus [1]): 56% | Decrease in blood pressure (Rattus norvegicus [17]): 42%

O=C(O)c1ccc(OCCn2ccnc2)cc1 [DAZOXIBEN]
Production (Homo sapiens [6]): 345% | Production (Homo sapiens [7]): 460% | Production (Homo sapiens [8]): 603% | Production (Homo sapiens [9]): 463% | Production (Homo sapiens [10]): 115% | Production (Homo sapiens [26]): 2% | Production (Homo sapiens [27]): 5% | Production (Homo sapiens [13]): 21% | Production (Homo sapiens [14]): 69% | Production (Homo sapiens [15]): 97.5% | Plasma level (Rattus norvegicus [28]): 270 pg/mL and 202 pg/mL | Plasma level (Rattus norvegicus [29]): 384 pg/mL | Plasma level (Rattus norvegicus [30]): 384 pg/mL

CCO/C(O)=C1\C(Cn2ccnc2)=NC(C)=C(C(=O)OC)C1c1ccccc1OC(F)F (stereo unspecified)
Decrease in blood pressure (Rattus norvegicus [1]): 55% and 48%

COC(=O)C1=C(C)N=C(Cn2ccnc2)/C(=C(/O)OC)C1c1cccc([N+](=O)[O-])c1.Cl (stereo unspecified)
Decrease in blood pressure (Rattus norvegicus [1]): 42% | Decrease in blood pressure (Rattus norvegicus [3]): 27%

CCOC(=O)C1=C(C)N=C(CCn2ccnc2)/C(=C(/O)OCC)C1c1ccccc1[N+](=O)[O-].O=C(O)/C=C\C(=O)O (stereo unspecified)
Decrease in blood pressure (Rattus norvegicus [1]): 44% | IC50 [5]: 2.3 µM

CCO/C(O)=C1\C(Cn2ccnc2)=NC(C)=C(C(=O)OC(C)C)C1c1cccc([N+](=O)[O-])c1.Cl (stereo unspecified)
Decrease in blood pressure (Rattus norvegicus [1]): 21% | Decrease in blood pressure (Rattus norvegicus [3]): 19%

CCO/C(O)=C1\C(COCc2cccnc2)=NC(C)=C(C(=O)OC)C1c1cccc([N+](=O)[O-])c1.Cl (stereo unspecified)
Decrease in blood pressure (Rattus norvegicus [1]): 18%

CCO/C(O)=C1\C(Cn2ccnc2)=NC(C)=C(C(=O)OC)C1c1cccc(C(F)(F)F)c1Cl (stereo unspecified)
Decrease in blood pressure (Rattus norvegicus [1]): 60% | Decrease in blood pressure (Rattus norvegicus [3]): 52% | Decrease in blood pressure (Rattus norvegicus [4]): 16%

CCOC(=O)C1=C(C)NC(C)=C(C(=O)OC)C1c1cccc([N+](=O)[O-])c1 (stereo unspecified) [NITRENDIPINE]
Production (Homo sapiens [6]): 96% | Production (Homo sapiens [7]): 121% | Production (Homo sapiens [8]): 136% | Production (Homo sapiens [9]): 113% | Production (Homo sapiens [10]): 112% | Production (Homo sapiens [11]): 35% | Production (Homo sapiens [12]): 40% | Production (Homo sapiens [31]): 81% | Production (Homo sapiens [32]): 84% | Production (Homo sapiens [33]): 87% | Decrease in blood pressure (Rattus norvegicus [1]): 33% | Plasma concentration (Rattus norvegicus [34]): 62 pg/mL | Plasma concentration (Rattus norvegicus [20]): 60 pg/mL | Plasma concentration (Rattus norvegicus [28]): 562 pg/mL | Plasma concentration (Rattus norvegicus [29]): 564 pg/mL

CCO/C(O)=C1\C(Cn2ccnc2)=NC(C)=C(C(=O)OC)C1c1ccccc1Cl (stereo unspecified)
Decrease in blood pressure (Rattus norvegicus [1]): 31% | Decrease in blood pressure (Rattus norvegicus [3]): 15% | IC50 [5]: 0.5 µM

Br.CCO/C(O)=C1\C(Cn2ccnc2)=NC(C)=C(C(=O)OC)C1c1c(F)cccc1Cl (stereo unspecified)
Decrease in blood pressure (Rattus norvegicus [1]): 48% and 35% | IC50 [5]: 19.5 µM

CCO/C(O)=C1\C(COCCc2cccnc2)=NC(C)=C(C(=O)OC)C1c1cccc([N+](=O)[O-])c1.Cl (stereo unspecified)
Decrease in blood pressure (Rattus norvegicus [1]): 40%

CCOC(=O)C1=C(CCn2ccnc2)N=C(CCn2ccnc2)/C(=C(/O)OCC)C1c1cccc([N+](=O)[O-])c1 (stereo unspecified)
IC50 [5]: 5.3 µM

CCO/C(O)=C1\C(C)=NC(Cn2ccnc2)=C(C(=O)OC)C1c1ccccc1OC(F)F (stereo unspecified)
Decrease in blood pressure (Rattus norvegicus [1]): 48% | Decrease in blood pressure (Rattus norvegicus [3]): 31% | IC50 [5]: 25 µM

CCO/C(O)=C1\C(Cn2ccnc2)=NC(Cn2ccnc2)=C(C(=O)OC)C1c1cccc([N+](=O)[O-])c1 (stereo unspecified)
IC50 [5]: 0.6 µM

CCOC(=O)C1=C(C)N=C(Cn2ccnc2)/C(=C(/O)OCC)C1c1cccc([N+](=O)[O-])c1.Cl (stereo unspecified)
Decrease in blood pressure (Rattus norvegicus [1]): 47% | Decrease in blood pressure (Rattus norvegicus [3]): 13%
